Values after ≈ are worked out from the molar mass of the structure shown. Each block holds one molecule with its values, some of them ahead of it.
Legend:
[1] = system: Enterococcus faecalis; experiment: Antibacterial activity against Enterococcus faecalis ATCC 29212 by CLSI method; type: functional
How it was run: (§1)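 Broth microdilution MIC in liquid medium following CLSI methods, with ATCC strains. Each run was accepted only if comparator antibiotics fell within their recommended quality-control ranges for the appropriate ATCC strain.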

[2] = system: Haemophilus influenzae; experiment: Antibacterial activity against Haemophilus influenzae ATCC 49247 by CLSI method; type: functional; how it was run: as §1
[3] = system: Enterococcus faecium; experiment: Antibacterial activity against Enterococcus faecium ATCC 49624 by CLSI method; type: functional; how it was run: as §1
[4] = system: Staphylococcus epidermidis; experiment: Antibacterial activity against Staphylococcus epidermidis ATCC 12228 by CLSI method; type: functional; how it was run: as §1
[5] = system: Moraxella catarrhalis; experiment: Antibacterial activity against Moraxella catarrhalis ATCC 25238 by CLSI method; type: functional; how it was run: as §1
[6] = species on record: Rattus norvegicus; experiment: Drug metabolism in rat assessed as reactive metabolites as rat liver protein binding per mg of protein at 100 uCi for 6 days measured on day 7; type: ADME, organism-based; details: in vivo, 144 h
How it was run: (§2)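 Male rats were dosed with unlabeled compound at 90 mg/kg for 6 or 13 days, then given 100 μCi ¹⁴C-labeled compound on day 7 or 14 and killed 4 h later. Liver S9 (9000g) was washed with acetonitrile until free of unbound label and the pellet dissolved in 1 N NaOH at 60 °C. Radioactivity was counted by scintillation, normalized to Bradford protein, and expressed as pmol/mg.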

[7] = species on record: Rattus norvegicus; experiment: Drug metabolism in rat assessed as reactive metabolites as rat liver protein binding per mg of protein at 100 uCi for 13 days measured on day 14; type: ADME, organism-based; details: in vivo, 312 h; how it was run: as §2
[8] = Inhibition of Staphylococcus aureus DNA topoisomerase-4 C2E2 using pBR322 plasmid DNA as substrate by coupled enzyme reaction assay
[9] = system: Staphylococcus aureus; experiment: Antibacterial activity against Staphylococcus aureus ATCC 29213 by CLSI method; type: functional; how it was run: as §1
[10] = system: Staphylococcus aureus; experiment: Antibacterial activity against Staphylococcus aureus ATCC 29213 by CLSI method in presence of human 50% serum; type: functional; how it was run: as §1
[11] = system: Streptococcus pneumoniae; experiment: Antibacterial activity against Streptococcus pneumoniae ATCC 10015 by CLSI method; type: functional; how it was run: as §1
[12] = system: Staphylococcus aureus; experiment: Antibacterial activity against methicillin-susceptible Staphylococcus aureus ATCC 29213 infected in mouse thigh assessed reduction in colony forming unit at 25 mg/kg, po bid after 72 hrs; type: functional
[13] = system: Plasma; experiment: Drug metabolism in rat assessed as metabolites in plasma at 30 mg/kg, po; type: ADME, organism-based; set-up: dose 30 mg/kg, route oral; details: in vivo
[14] = Drug metabolism in rat assessed as metabolites in bile at 30 mg/kg, po; type: ADME, organism-based; set-up: dose 30 mg/kg, route oral; details: in vivo
[15] = Drug metabolism in rat assessed as metabolites in feces at 30 mg/kg, po; type: ADME, organism-based; set-up: dose 30 mg/kg, route oral; details: in vivo
[16] = Drug metabolism in rat assessed as metabolites in urine at 30 mg/kg, po; type: ADME, organism-based; set-up: dose 30 mg/kg, route oral; details: in vivo
[17] = target: T1, Cytochrome P450 2B6 (Homo sapiens, UniProt P20813); experiment: Drug metabolism in recombinant CYP2B6 (unknown origin) at 1 uM after 30 mins; type: ADME; details: recombinant enzyme, 0.5 h
T1 sequence (P20813 whole entry): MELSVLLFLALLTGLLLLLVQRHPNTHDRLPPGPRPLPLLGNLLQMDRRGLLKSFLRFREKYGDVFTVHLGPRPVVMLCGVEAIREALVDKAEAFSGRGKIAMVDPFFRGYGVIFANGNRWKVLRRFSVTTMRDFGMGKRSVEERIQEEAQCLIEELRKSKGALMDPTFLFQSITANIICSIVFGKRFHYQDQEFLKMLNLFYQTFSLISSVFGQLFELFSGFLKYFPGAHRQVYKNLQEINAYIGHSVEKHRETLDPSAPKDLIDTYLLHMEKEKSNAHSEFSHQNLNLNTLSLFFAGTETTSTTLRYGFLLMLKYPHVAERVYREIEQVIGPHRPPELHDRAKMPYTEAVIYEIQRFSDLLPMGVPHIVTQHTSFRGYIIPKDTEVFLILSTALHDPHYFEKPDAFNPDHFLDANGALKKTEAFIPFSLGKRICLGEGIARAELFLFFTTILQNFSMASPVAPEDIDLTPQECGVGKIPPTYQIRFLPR
How it was run: (§3)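 Parent at 1 and 10 μM was incubated with individual recombinant CYP supersomes, with and without NADPH, for 0, 15 and 30 min. Formation of the imine metabolite was quantified by LC-MS/MS.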

[18] = target: Cytochrome P450 2C9 (Homo sapiens, UniProt P11712); experiment: Drug metabolism in recombinant CYP2C9 (unknown origin) at 1 uM after 30 mins; type: ADME; details: recombinant enzyme, 0.5 h; how it was run: as §3
Cytochrome P450 2C9, sequence (P11712 whole entry): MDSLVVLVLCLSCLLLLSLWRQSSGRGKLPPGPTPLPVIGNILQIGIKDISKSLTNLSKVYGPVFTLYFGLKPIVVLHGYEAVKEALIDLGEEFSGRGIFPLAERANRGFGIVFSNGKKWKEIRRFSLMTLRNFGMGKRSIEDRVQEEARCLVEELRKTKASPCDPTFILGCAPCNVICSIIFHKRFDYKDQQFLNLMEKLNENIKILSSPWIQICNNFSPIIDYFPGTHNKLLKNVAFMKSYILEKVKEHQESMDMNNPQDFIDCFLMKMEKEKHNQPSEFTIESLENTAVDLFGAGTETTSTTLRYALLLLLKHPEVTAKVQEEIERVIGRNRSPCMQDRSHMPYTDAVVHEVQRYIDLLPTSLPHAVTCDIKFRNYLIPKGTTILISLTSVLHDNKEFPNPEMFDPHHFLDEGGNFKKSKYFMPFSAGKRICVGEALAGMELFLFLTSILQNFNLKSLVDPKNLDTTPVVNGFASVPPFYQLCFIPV

[19] = target: T2, Cytochrome P450 2C8 (Homo sapiens, UniProt P10632); experiment: Drug metabolism in recombinant CYP2C8 (unknown origin) at 1 uM after 30 mins; type: ADME; details: recombinant enzyme, 0.5 h; how it was run: as §3
T2 sequence (P10632 whole entry): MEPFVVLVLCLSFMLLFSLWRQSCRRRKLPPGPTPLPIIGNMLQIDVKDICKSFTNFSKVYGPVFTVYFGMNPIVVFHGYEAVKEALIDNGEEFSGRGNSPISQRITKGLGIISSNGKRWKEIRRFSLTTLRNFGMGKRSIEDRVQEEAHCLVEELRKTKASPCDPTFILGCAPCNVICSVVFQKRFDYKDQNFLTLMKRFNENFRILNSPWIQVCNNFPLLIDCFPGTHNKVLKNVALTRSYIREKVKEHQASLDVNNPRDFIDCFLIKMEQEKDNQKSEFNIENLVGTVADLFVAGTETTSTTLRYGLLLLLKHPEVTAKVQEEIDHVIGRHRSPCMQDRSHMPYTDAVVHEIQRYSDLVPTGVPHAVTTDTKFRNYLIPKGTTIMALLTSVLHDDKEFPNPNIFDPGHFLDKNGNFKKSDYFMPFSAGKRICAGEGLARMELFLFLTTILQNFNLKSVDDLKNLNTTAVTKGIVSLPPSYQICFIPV

[20] = target: Cytochrome P450 2C19 (Homo sapiens, UniProt P33261); experiment: Drug metabolism in recombinant CYP2C19 (unknown origin) at 1 uM after 30 mins; type: ADME; details: recombinant enzyme, 0.5 h; how it was run: as §3
Cytochrome P450 2C19, sequence (P33261 whole entry): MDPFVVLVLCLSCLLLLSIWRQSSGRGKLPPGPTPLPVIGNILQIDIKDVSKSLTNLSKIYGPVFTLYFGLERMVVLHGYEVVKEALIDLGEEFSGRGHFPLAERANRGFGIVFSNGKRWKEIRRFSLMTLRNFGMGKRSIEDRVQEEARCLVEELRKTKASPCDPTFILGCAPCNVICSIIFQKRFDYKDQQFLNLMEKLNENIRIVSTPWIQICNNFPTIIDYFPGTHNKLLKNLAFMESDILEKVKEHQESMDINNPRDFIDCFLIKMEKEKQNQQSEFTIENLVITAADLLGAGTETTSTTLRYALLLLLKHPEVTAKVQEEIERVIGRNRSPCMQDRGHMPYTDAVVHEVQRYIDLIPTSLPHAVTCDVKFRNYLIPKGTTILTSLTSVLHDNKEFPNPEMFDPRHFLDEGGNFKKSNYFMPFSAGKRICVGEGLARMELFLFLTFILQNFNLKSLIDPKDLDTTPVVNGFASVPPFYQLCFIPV

[21] = target: DNA gyrase (Escherichia coli, UniProt P0AES4+P0AES6); experiment: Inhibition of […] Escherichia coli DNA gyrase A2B2 using pBR322 plasmid DNA as substrate by coupled enzyme reaction assay; type: protein-complex assay

MIC [1]: 0.032 µg/mL (≈ 0.0747 µM)
MIC [2]: 0.5 µg/mL (≈ 1.17 µM)
MIC [3]: 0.125 µg/mL (≈ 0.292 µM)
MIC [4]: ≤ 0.008 µg/mL
MIC [5]: ≤ 0.016 µg/mL
Drug metabolism [6]: < 5 pmol
Drug metabolism [7]: < 5 pmol
MIC [9]: 0.032 µg/mL (≈ 0.0747 µM)
MIC [10]: 0.25 µg/mL
MIC [11]: ≤ 0.008 µg/mL
SMILES: CCNC(=O)Nc1nc2cc(-c3cnc(C(C)(C)O)nc3)c(F)c([C@H]3CCCO3)c2[nH]1
Ki [8]: 9 nM

MIC [1]: < 0.008 µg/mL
MIC [2]: 1 µg/mL (≈ 2.65 µM)
Drug metabolism [13]: metabolite_notdetected
Drug metabolism [14]: metabolite_notdetected
Drug metabolism [15]: metabolite_notdetected
Drug metabolism [16]: metabolite_notdetected
Drug metabolism [17]: metabolite_notdetected
Drug metabolism [18]: metabolite_notdetected
Drug metabolism [19]: metabolite_notdetected
Drug metabolism [20]: metabolite_notdetected
Ki [21]: 5 nM
MIC [9]: 0.016 µg/mL (≈ 0.0424 µM)
MIC [10]: 0.25 µg/mL
MIC [11]: ≤ 0.008 µg/mL
SMILES: CCNC(=O)Nc1nc2cc(-c3cncc(F)c3)cc(-c3ncccn3)c2[nH]1
log10cfu [12]: >4
Ki [8]: < 6 nM
